Experimental data reported in ChEMBL document CHEMBL4024748, “Development of Potent Type I Protein Arginine Methyltransferase (PRMT) Inhibitors of Leukemia Cell Proliferation” (J Med Chem, 2017).
The source made the active and inactive calls. No cut-off for these calls is given here.

Assays:
[1] = target: Protein arginine N-methyltransferase 1 (Rattus norvegicus, UniProt Q63009); test: Inhibition of rat His-tagged PRMT1 (11 to 353 residues) expressed in Escherichia coli BL21(DE3) using biotinylated H4 peptide (1 to 21 residues) as substrate preincubated for 15 mins followed by substrate addition measured after 60 mins in presence of [3H]SAM by microbeta counting method
Outline: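 Radiometric assay in modified Tris buffer. His6-rPRMT1(11–353) preincubated with compound 15 min at RT, then substrate and [3H]-SAM added. Reaction 60 min at RT, stopped with cold stop solution, transferred to Flashplate for 60 min, washed with water/0.1% Tween-20, counted on Microbeta. IC50 from curve fit.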

[2] = target: Protein arginine N-methyltransferase 1 (Rattus norvegicus) (UniProt Q63009); test: Inhibition of rat His-tagged PRMT1 (11 to 353 residues) expressed in Escherichia coli BL21(DE3) at 100 uM using biotinylated H4 peptide (1 to 21 residues) as substrate by TR-FRET assay
Outline: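 Single-point screen at 100 µM. His6-rPRMT1(11–353) expressed in E. coli BL21(DE3) and purified by Ni affinity then gel filtration. Biotinylated H4(1–21) methylated, then product detected with Eu-labelled anti-H4R3me2a antibody plus ULight-streptavidin by TR-FRET. Percent inhibition read.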

MV4-11 [3] = test: Downregulation of MEIS1 mRNA levels in human MV4-11 cells up to 15 uM by qRT-PCR analysis; format: functional, cell-based
Outline: (§1)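 MV4-11 cells treated with compound. mRNA measured by SYBR Green qRT-PCR with B2M as internal control. Fold change from ΔΔCt. Samples run in triplicate, mean ± SD.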

MV4-11 [4] = test: Cell cycle arrest in human MV4-11 cells assessed as accumulation at G1 phase at 1.67 to 15 uM after 72 hrs by propidium iodide staining-based flow cytometry; format: functional
Outline: (§2)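 MV4-11 cells in 6-well plates with compound or DMSO control, harvested at 72 h. Fixed overnight in 70% ethanol at 4°C, washed with PBS, stained 30 min at room temperature with propidium iodide/RNase buffer, analysed by flow cytometry. Mean ± SD of three replicates.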

MV4-11 [5] = test: Downregulation of HOXA10 mRNA levels in human MV4-11 cells up to 15 uM by qRT-PCR analysis; format: functional, cell-based; outline: as §1
[6] = target: Protein arginine N-methyltransferase 1 (Homo sapiens) (UniProt Q99873); test: Inhibition of PRMT1 in human MV411 cells assessed as reduction in arginine methylation after 48 hrs by Western blot analysis; format: cell-based
Outline: (§3)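 MV4-11 cells treated with compound for 48 h. ADMA, SDMA and H4R3me2a read by western blot. Blots blocked in 5% nonfat milk in PBST, primary antibodies overnight at 4°C, HRP anti-rabbit secondary at 1:10000 for 1 h.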

MV4-11 [7] = test: Induction of apoptosis in human MV4-11 cells up to 15 uM after 96 hrs by annexin V-FITC/propidium iodide staining-based flow cytometric method; format: functional, cell-based
Outline: (§4)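 MV4-11 cells in 6-well plates with compound or DMSO control, harvested at 96 h. Stained with an Annexin V-FITC apoptosis detection kit and analysed by flow cytometry. Mean ± SD of three replicates.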

MV4-11 [8] = test: Downregulation of HOXA9 mRNA levels in human MV4-11 cells up to 15 uM by qRT-PCR analysis; format: functional, cell-based; outline: as §1
MV4-11 [9] = test: Cytotoxicity against human MV4-11 cells assessed as decrease in cell viability at 6.25 to 12.5 uM after 96 hrs by Cell-Titer Glo assay; format: functional, cell-based
Outline: (§5)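 Cells kept at 37°C, 5% CO2, exposed to compound or DMSO control for 96 h. Viability read by CellTiter-Glo luminescence after 2 min shaking to lyse and 10 min at room temperature. Triplicate wells, normalised to control cells. For long-term growth, log-phase seeding densities; cells counted and replated to the starting density with fresh compound on days 4 and 8.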

MV4-11 [10] = test: Antiproliferative activity against human MV4-11 cells assessed as decrease in cell viability at 0.1 to 1000 uM by Cell-Titer Glo assay; format: functional, cell-based; settings: TDE = time-dependent effect; outline: as §5
MV4-11 [11] = test: Cell cycle arrest in human MV4-11 cells assessed as accumulation at G1 phase after 72 hrs by propidium iodide staining-based flow cytometry; format: functional; outline: as §2
[12] = Cytotoxicity against human RCTEC cells assessed as decrease in cell viability at 6.25 to 25 uM after 96 hrs by Cell-Titer Glo assay; format: cell-based
Outline: (§6)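 Normal HUV-EC-C, MRC-5 and RCTEC cells at 37°C, 5% CO2, given compound or DMSO control for 96 h. Viability by CellTiter-Glo luminescence after 2 min shaking and 10 min at room temperature. Triplicate wells, normalised to control cells.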

MV4-11 [13] = test: Antiproliferative activity against human MV4-11 cells assessed as decrease in cell viability measured at day 12 by Cell-Titer Glo assay; format: functional, cell-based; settings: MV4-11, 288 h; outline: as §5
[14] = target: Protein arginine N-methyltransferase 1 (Homo sapiens) (UniProt Q99873); test: Inhibition of PRMT1 in human MV411 cells assessed as reduction in H4R3me2a levels after 48 hrs by Western blot analysis; format: cell-based; outline: as §3
[15] = Cytotoxicity against human HUV-EC-C cells assessed as decrease in cell viability at 6.25 to 25 uM after 96 hrs by Cell-Titer Glo assay; format: cell-based; outline: as §6
RS4-11 = test: Cytotoxicity against human RS4:11 cells assessed as decrease in cell viability after 96 hrs by Cell-Titer Glo assay; format: functional, cell-based; outline: as §5
MV4-11 [16] = test: Downregulation of HOXA10 mRNA levels in human MV4-11 cells by qRT-PCR analysis; format: functional, cell-based; outline: as §1
MV4-11 [17] = test: Downregulation of HOXA9 mRNA levels in human MV4-11 cells by qRT-PCR analysis; format: functional, cell-based; outline: as §1
KMS-11 = test: Cytotoxicity against human KMS11 cells assessed as decrease in cell viability after 96 hrs by Cell-Titer Glo assay; format: functional, cell-based; outline: as §5
[18] = target: Protein arginine N-methyltransferase 1 (Homo sapiens) (UniProt Q99873); test: Inhibition of PRMT1 in human MV411 cells assessed as increase in SDMA levels after 48 hrs by Western blot analysis; format: cell-based; outline: as §3
RCH-ACV = test: Cytotoxicity against human RCH-ACV cells assessed as decrease in cell viability after 96 hrs by Cell-Titer Glo assay; format: functional, cell-based; outline: as §5
THP-1 = test: Cytotoxicity against human THP1 cells assessed as decrease in cell viability after 96 hrs by Cell-Titer Glo assay; format: functional, cell-based; outline: as §5
KOPN-8 = test: Cytotoxicity against human KOPN8 cells assessed as decrease in cell viability after 96 hrs by Cell-Titer Glo assay; format: functional, cell-based; outline: as §5
U-937 = test: Cytotoxicity against human U937 cells assessed as decrease in cell viability after 96 hrs by Cell-Titer Glo assay; format: functional, cell-based; outline: as §5
MV4-11 [19] = test: Downregulation of MEIS1 mRNA levels in human MV4-11 cells by qRT-PCR analysis; format: functional, cell-based; outline: as §1
[20] = target: Protein arginine N-methyltransferase 1 (Rattus norvegicus) (UniProt Q63009); test: Binding affinity to rat His-tagged PRMT1 (11 to 353 residues) expressed in Escherichia coli BL21(DE3) at 200 uM by 1D 1H CPMG-NMR spectroscopic method
Outline: (§7)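 Rat PRMT1 (11–353), N-His6, expressed in E. coli BL21(DE3) with 0.4 mM IPTG at 16°C. Purified by Ni affinity and Superdex200. NMR used 5 µM PRMT1 in phosphate buffer pH 7.4 (20 mM NaH2PO4, 20 mM Na2HPO4, 100 mM NaCl) in D2O. Ligand at 200 µM in 5% DMSO-d6. CPMG run with 5, 2 and 1 µM PRMT1, plus STD.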

[21] = target: Protein arginine N-methyltransferase 1 (Rattus norvegicus) (UniProt Q63009); test: Binding affinity to rat His-tagged PRMT1 (11 to 353 residues) expressed in Escherichia coli BL21(DE3) at 200 uM by STD-NMR spectroscopic method; outline: as §7
MV4-11 [22] = test: Induction of apoptosis in human MV4-11 cells after 96 hrs by annexin V-FITC/propidium iodide staining-based flow cytometric method; format: functional, cell-based; outline: as §4
REH = test: Cytotoxicity against human REH cells assessed as decrease in cell viability after 96 hrs by Cell-Titer Glo assay; format: functional, cell-based; outline: as §5
MRC5 = test: Cytotoxicity against human MRC5 cells assessed as decrease in cell viability at 6.25 to 25 uM after 96 hrs by Cell-Titer Glo assay; format: cell-based; settings: mrc5, 96 h; outline: as §6
[23] = target: Protein arginine N-methyltransferase 1 (Homo sapiens) (UniProt Q99873); test: Inhibition of PRMT1 in human MV411 cells assessed as reduction in ADMA levels after 48 hrs by Western blot analysis; format: cell-based; outline: as §3
MV4-11 [24] = test: Upregulation of MNDA mRNA levels in human MV4-11 cells by qRT-PCR analysis; format: functional, cell-based
Outline: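 Treated MV4-11 cells analysed by SYBR Green qRT-PCR, with B2M as internal control. Fold change calculated by the ΔΔCt method. Samples run in triplicate and reported as mean ± SD.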

Sequence of Protein arginine N-methyltransferase 1 (Q63009 whole entry, the tested form may be a part): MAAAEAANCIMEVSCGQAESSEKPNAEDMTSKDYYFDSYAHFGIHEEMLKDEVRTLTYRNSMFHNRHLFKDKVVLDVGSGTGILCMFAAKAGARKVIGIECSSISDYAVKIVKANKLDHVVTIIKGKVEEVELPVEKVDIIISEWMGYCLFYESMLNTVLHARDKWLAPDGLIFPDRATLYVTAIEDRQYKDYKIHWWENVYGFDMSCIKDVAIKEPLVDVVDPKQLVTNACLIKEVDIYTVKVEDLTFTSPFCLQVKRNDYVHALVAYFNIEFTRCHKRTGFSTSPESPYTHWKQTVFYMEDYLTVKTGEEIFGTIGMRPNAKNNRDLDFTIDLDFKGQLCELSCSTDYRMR
Sequence of Protein arginine N-methyltransferase 1 (Rattus norvegicus) (Q63009 whole entry, looked up, the tested form may be a part): as the sequence (Q63009 whole entry, the tested form may be a part) above
Sequence of Protein arginine N-methyltransferase 1 (Homo sapiens) (Q99873 whole entry, looked up): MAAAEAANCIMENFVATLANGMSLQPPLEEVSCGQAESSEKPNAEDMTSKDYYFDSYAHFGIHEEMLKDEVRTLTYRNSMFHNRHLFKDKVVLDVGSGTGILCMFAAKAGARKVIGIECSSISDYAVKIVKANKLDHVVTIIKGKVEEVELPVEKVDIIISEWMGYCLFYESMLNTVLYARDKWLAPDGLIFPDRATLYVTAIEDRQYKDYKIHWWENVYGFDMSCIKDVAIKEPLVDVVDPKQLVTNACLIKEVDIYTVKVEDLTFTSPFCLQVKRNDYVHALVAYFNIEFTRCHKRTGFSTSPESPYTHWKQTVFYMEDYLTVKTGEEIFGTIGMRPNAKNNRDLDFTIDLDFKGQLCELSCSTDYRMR

SMILES: c1ccc(COc2cccc(CNCC3CCNCC3)c2)cc1
- IC50 [1]: 147 µM
- inhibition [2]: > 80%

SMILES: C=CCOc1ccc(CNCCc2ccc(S(N)(=O)=O)cc2)cc1
- IC50 [1]: 85 µM
- inhibition [2]: > 80%

SMILES: CN(C)CCNCc1ccccc1Sc1ccccc1
- IC50 [1]: > 50 µM
- Activity (MV4-11 [3]): inactive
- Activity (MV4-11 [4]): inactive
- Activity (MV4-11 [5]): inactive
- inhibition [6]: inactive
- Activity (MV4-11 [7]): inactive
- Activity (MV4-11 [8]): inactive
- Activity (MV4-11 [9]): inactive

SMILES: CN(C)CCNC(=O)c1ccccc1Sc1ccccc1
- IC50 [1]: > 50 µM

SMILES: CCOC(=O)c1c2c3ccccc3c3ccccc3c2cc2[n+]1CCc1ccccc1-2
- IC50 [1]: 53 µM
- inhibition [2]: > 80%

SMILES: CNCCN(C)Cc1ccccc1Sc1ccccc1Cl
- IC50 [1]: 0.006 µM
- Activity (MV4-11 [10]): Tde
- Activity (MV4-11 [11]): Dose-dependent effect
- Activity [12]: Non-Toxic
- IC50 (MV4-11 [13]): 1.08 µM
- inhibition [14]: Dose-dependent effect
- Activity [15]: Non-Toxic
- Activity (RS4-11): Dose-dependent effect
- Activity (MV4-11 [16]): Dose-dependent effect
- Activity (MV4-11 [17]): Dose-dependent effect
- Activity (KMS-11): Dose-dependent effect
- inhibition [18]: Dose-dependent effect
- Activity (RCH-ACV): Dose-dependent effect
- Activity (THP-1): Dose-dependent effect
- Activity (KOPN-8): Dose-dependent effect
- Activity (U-937): Dose-dependent effect
- Activity (MV4-11 [19]): Dose-dependent effect
- Activity [20]: Active
- Activity [21]: Active
- Activity (MV4-11 [22]): Dose-dependent effect
- Activity (REH): Dose-dependent effect
- Activity (MRC5): Non-Toxic
- Activity (MV4-11 [9]): Active
- inhibition [23]: Dose-dependent effect
- Activity (MV4-11 [24]): Active

SMILES: CCCNCc1cc(Br)cc(Br)c1OC
- inhibition [2]: > 80%

SMILES: CN(C)CCN(C)Cc1ccccc1Sc1ccccc1Cl
- IC50 [1]: 0.39 µM

SMILES: CN(C)CCN(C)Cc1ccccc1Sc1ccccc1F
- IC50 [1]: 0.71 µM

SMILES: CN(C)CCNCc1ccccc1Sc1cccc2ccccc12
- IC50 [1]: 34 µM

SMILES: CN(C)CCNCc1ccccc1Sc1ccccc1Cl
- IC50 [1]: 54 µM

SMILES: CN(C)CCN(C)Cc1ccccc1Sc1cccc2ccccc12
- IC50 [1]: 3 µM
- inhibition [2]: > 80%
- Activity [20]: Active
- Activity [21]: Active

SMILES: COc1ccc(N(C(=O)C2CCCCC2)S(=O)(=O)c2ccccc2)cc1
- inhibition [2]: > 80%

SMILES: CN(C)CCNC(=O)c1ccccc1Sc1ccccc1Cl
- IC50 [1]: > 50 µM

SMILES: CN(C)CCNC(=O)c1ccccc1Sc1ccccc1F
- IC50 [1]: > 200 µM

SMILES: Cc1ccc(-c2cc(CC(=O)c3c(O)cc(O)cc3O)n[nH]2)cc1
- IC50 [1]: 49 µM
- inhibition [2]: > 80%

SMILES: CN(C)CCN(C)Cc1ccccc1Sc1ccccc1
- IC50 [1]: 3.6 µM

SMILES: CN(C)CCNCc1ccccc1Sc1ccccc1F
- IC50 [1]: 45 µM

SMILES: CN(C)CCNC(=O)c1ccccc1Sc1cccc2ccccc12
- IC50 [1]: > 200 µM
